The record followed here is ChEMBL document CHEMBL4387719, “Investigation of biaryl heterocycles as inhibitors of Wee1 kinase” (Bioorg Med Chem Lett, 2019).

Active and inactive are the calls of the source. The calls are words filed in the database; no cut-off is given here.

The test system of one data set is NCI-H1299. Description: Antiproliferative activity against human NCI-H1299 cells after 72 hrs by cell titer glo assay. To be noted: NCI-H1299, 72 h. It counts as functional, cell-based. A general note: Cellular ATP, detected with luciferase, serves as a proxy for viable cell number.
The target of data set [1] is T1, Wee1-like protein kinase (Homo sapiens, UniProt P30291). Description: Inhibition of WEE1 in human NCI-H1299 cells assessed as reduction in Cdc2 phosphorylation at Tyr15 residue measured after 6 hrs by ELISA. It counts as cell-based.
Data set [2] has as its target T1, Wee1-like protein kinase. Nature of the data set: Binding affinity to wild type N-terminal GST-tagged human WEE1 catalytic domain (215 to 646 residues) expressed in baculovirus expression system measured after 1 hr by TR-FRET assay. For orientation: In TR-FRET formats the signal depends on donor and acceptor labels being close together.
Data set [3] in a line: Clearance in mouse microsomes. It counts as ADME, Microsome.
The nature of data set [4]: Half life in iv dosed mouse. The class given is ADME, organism-based. Conditions: in vivo.
Data set [5] in a line: AUC in po dosed mouse. To be noted: in vivo. It counts as ADME, organism-based.
Data set [6] deals with MX1. Description: Antitumor activity against BRCA1/p53 deficient human MX1 cells xenografted in SCID mouse assessed as tumor growth inhibition at 25 mg/kg/day, po administered every other 2 days for 4 times starting 24 days post-tumor innoculation and measured twice weekly. It counts as functional, organism-based. (In xenograft studies the graft and the host belong to different species.)

Data set [7] can be described thus: Clearance in iv dosed mouse. The class given is ADME, organism-based. To be noted: in vivo.
In data set [8] the test system is MX1. Description: Potentiation of irinotecan-induced antitumor activity against BRCA1/p53 deficient human MX1 cells xenografted in SCID mouse assessed as tumor growth delay at 25 mg/kg/day, po administered every other 2 days for 4 times starting 24 days post-tumor innoculation and measured twice weekly relative to irinotecan. The class given is functional. A digest of the protocol: (§1)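 MX-1 brei (homogenized tumour cell suspension) was injected subcutaneously into the flank of SCID mice. Treatment started at tumour volume ~350 mm³, with dosing beginning on day 24. Arms were vehicle, irinotecan 10 mg/kg/day Q4Dx4, or irinotecan 10 mg/kg/day Q4Dx4 plus test agent 25 mg/kg/day QD, 2 days on/2 days off, for 4 cycles. Tumour volumes were measured twice weekly.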

Data set [9] has as its system MX1. Nature of the data set: Potentiation of irinotecan-induced antitumor activity against BRCA1/p53 deficient human MX1 cells xenografted in SCID mouse assessed as tumor growth inhibition at 25 mg/kg/day, po administered every other 2 days for 4 times starting from 24 days post-tumor innoculation and measured twice weekly relative to control. Conditions: read-out: TGI. It counts as functional. A digest of the protocol:
as §1

Data set [10] is described as follows: Oral bioavailability in mouse. It counts as ADME, organism-based. Conditions: in vivo.
For data set [11], the system named is MX1. Nature of the data set: Potentiation of irinotecan-induced antitumor activity against BRCA1/p53 deficient human MX1 cells xenografted in SCID mouse assessed as tumor growth inhibition at 25 mg/kg/day, po administered every other 2 days for 4 times 24 days post-tumor innoculation and measured twice weekly for 43 days in presence relative to irinotecan. The class given is functional. To be noted: read-out: TGI. A digest of the protocol:
as §1

T1 sequence (P30291 whole entry, the tested form may be a part): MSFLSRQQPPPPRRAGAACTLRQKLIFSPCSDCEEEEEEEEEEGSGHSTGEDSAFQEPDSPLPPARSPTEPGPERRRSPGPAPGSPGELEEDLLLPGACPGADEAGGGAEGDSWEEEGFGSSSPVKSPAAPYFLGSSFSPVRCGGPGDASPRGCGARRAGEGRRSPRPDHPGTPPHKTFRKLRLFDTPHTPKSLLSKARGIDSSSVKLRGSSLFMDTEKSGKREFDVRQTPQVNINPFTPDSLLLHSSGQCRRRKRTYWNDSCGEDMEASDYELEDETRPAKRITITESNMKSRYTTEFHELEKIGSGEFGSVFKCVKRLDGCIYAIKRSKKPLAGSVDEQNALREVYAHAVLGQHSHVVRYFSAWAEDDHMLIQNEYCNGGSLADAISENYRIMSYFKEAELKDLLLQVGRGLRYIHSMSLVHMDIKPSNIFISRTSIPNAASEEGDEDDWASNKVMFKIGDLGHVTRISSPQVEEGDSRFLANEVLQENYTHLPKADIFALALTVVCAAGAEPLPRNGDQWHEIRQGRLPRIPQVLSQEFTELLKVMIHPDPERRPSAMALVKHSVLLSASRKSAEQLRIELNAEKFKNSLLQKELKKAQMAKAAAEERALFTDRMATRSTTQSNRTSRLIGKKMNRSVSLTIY

Broadly, the EC50 is the concentration needed to bring the measured effect to its halfway point. As a reminder, the Ki is the dissociation constant of the complex between target and ligand, obtained from inhibition or displacement. Lower therefore signals tighter binding. Turning to `CN1CCN(c2ccc(Nc3ncc4c(=O)c(-c5c(Cl)cccc5Cl)cn(-c5ccccc5)c4n3)cc2)CC1`, the EC50 in the data set on NCI-H1299 worked out at 500 nM; at Wee1-like protein kinase [1], 246 nM. The compound further had a Ki at Wee1-like protein kinase [2] of 0.2 nM.
In general, CLint scaled refers to the capacity of the preparation to metabolise the compound, expressed as a volume cleared per time. Consider `CN1CCN(c2ccc(Nc3ncc4c(=O)c(-c5c(Cl)cccc5Cl)cn(C)c4n3)cc2)CC1`, for which the values for the EC50 with NCI-H1299 and on Wee1-like protein kinase [1] were 520 nM and 79 nM, respectively. Further, in data set [3], the CLint scaled is 270 mL/min/kg.
As a reminder, the half-life is the time in which the quantity being followed falls by half. Read a low half-life as rapid decline. What is called AUC is the area under the concentration-time curve, a measure of exposure. Read a high AUC as high exposure. The clearance is the rate of elimination divided by the concentration. A high value points to efficient removal. Usually bioavailability stands for the share of a dose that reaches the circulation, judged against a reference dose that is usually intravenous. A low value points to little systemic uptake. With `CN1Cc2cc(Nc3ncc4c(=O)c(-c5c(Cl)cccc5Cl)cn(C)c4n3)ccc2C2(CC2)C1`, the EC50 in the data set on NCI-H1299 worked out at 100 nM; on Wee1-like protein kinase [1] it was 11 nM. The same compound gave a half-life in [4] of 2.7 h. For the same compound, the AUC in data set [5] was 6.2 µM·h. The TGI result in the data set with MX1 [6] was “Active”. The same compound displayed a Ki on Wee1-like protein kinase [2] of 0.3 nM. Besides, in data set [3], the CLint scaled was 413 mL/min/kg. The compound also had a clearance in [7] of 25 mL/min/kg. Moreover, in the data set with MX1 [8], the Activity is recorded as 48%. The inhibition in vivo at 25 mg/kg/day in the data set on MX1 [9] turned out to be 88%; in the data set with MX1 [11], 57%. In data set [10], this compound returned a bioavailability of 44%.
Turning to `Cc1cn(-c2c(Cl)cccc2Cl)c(=O)c2cnc(Nc3ccc4c(c3)CN(C)CC43CC3)nc12`, the figures for the EC50 with NCI-H1299 and at Wee1-like protein kinase [1] were 130 nM and 28 nM, respectively. The Ki at Wee1-like protein kinase [2] stood at 0.5 nM. The same compound had a CLint scaled in data set [3] of 727 mL/min/kg.
Regarding `CN1Cc2cc(Nc3ncc4c(=O)c(-c5c(Cl)cccc5Cl)cn(C5CC5)c4n3)ccc2C2(CC2)C1`, the EC50 worked out at 390 nM in the data set on NCI-H1299 and 31 nM on Wee1-like protein kinase [1]. Also, the CLint scaled in data set [3] is 458 mL/min/kg.
As for `CN1Cc2cc(Nc3ncc4c(=O)n(-c5c(Cl)cccc5Cl)cc(C(F)F)c4n3)ccc2C2(CC2)C1`, the figures for the EC50 in the data set on NCI-H1299 and on Wee1-like protein kinase [1] were 140 nM and 18 nM, respectively. Further, the Ki on Wee1-like protein kinase [2] is 0.6 nM. The compound also gave a CLint scaled in [3] of 753 mL/min/kg.
On to `CN1CCN(c2ccc(Nc3ncc4c(=O)c(-c5c(Cl)cccc5Cl)cn(C5COC5)c4n3)cc2)CC1`, for which the EC50 in the data set on NCI-H1299 is 1720 nM; on Wee1-like protein kinase [1], 324 nM. In [3], the CLint scaled was 582 mL/min/kg.
The matching figures for `CN1Cc2cc(Nc3ncc4c(=O)n(-c5c(Cl)cccc5Cl)cc(CO)c4n3)ccc2C2(CC2)C1`: 60 nM, 25 nM and 320 mL/min/kg.
For the compound `CN(C)CCn1cc(-c2c(Cl)cccc2Cl)c(=O)c2cnc(Nc3ccc(N4CCN(C)CC4)cc3)nc21`, the EC50 in the data set with NCI-H1299 was 7650 nM; at Wee1-like protein kinase [1], 2850 nM. This compound came in with a Ki on Wee1-like protein kinase [2] of 24.4 nM. The compound also showed a CLint scaled in data set [3] of 1970 mL/min/kg.
Take `CN1CCN(c2ccc(Nc3ncc4c(=O)c(-c5c(Cl)cccc5Cl)cn(C5CC5)c4n3)cc2)CC1`: the EC50 with NCI-H1299 came to 460 nM; on Wee1-like protein kinase [1], 22 nM. The Ki on Wee1-like protein kinase [2] was found to be 1 nM. In [3], this compound showed a CLint scaled of 582 mL/min/kg.
Taken in the same sequence, the figures for `CN1CCN(c2ccc(Nc3ncc4c(=O)c(-c5c(Cl)cccc5Cl)cn(CC(C)(C)O)c4n3)cc2)CC1` were over 10000 nM, 4020 nM, 0.2 nM and 482 mL/min/kg.
At Wee1-like protein kinase [2], `CN1Cc2cc(Nc3ncc4c(=O)n(-c5c(F)cccc5Cl)c5nccn5c4n3)ccc2C(C)(C)C1` returned a Ki of 1.1 nM. Moreover, the CLint scaled in [3] is 635 mL/min/kg.
Take `C=Cc1cn(-c2c(Cl)cccc2Cl)c(=O)c2cnc(Nc3ccc4c(c3)CN(C)CC43CC3)nc12`: the EC50 in the data set on NCI-H1299 is 80 nM; on Wee1-like protein kinase [1] it was 21 nM. Also, the Ki at Wee1-like protein kinase [2] was 0.3 nM. For the same compound, the CLint scaled in [3] is 463 mL/min/kg.
Turning to `CCn1cc(-c2c(Cl)cccc2Cl)c(=O)c2cnc(Nc3ccc4c(c3)CN(C)CC43CC3)nc21`, the EC50 in the data set on NCI-H1299 came out at 210 nM; at Wee1-like protein kinase [1], 19 nM.
For `CN1Cc2cc(Nc3ncc4c(=O)c(-c5c(Cl)cccc5Cl)c[nH]c4n3)ccc2C2(CC2)C1`, the results for the EC50 in the data set with NCI-H1299 and at Wee1-like protein kinase [1] were 330 nM and 29 nM, respectively. The Ki at Wee1-like protein kinase [2] amounted to 0.6 nM. The same compound showed a CLint scaled in data set [3] of 532 mL/min/kg.
